# Assay results as given in ChEMBL document CHEMBL1154067, “Antiviral and cytotoxic activities of aminoarylazo compounds and aryltriazene derivatives” (Bioorg Med Chem, 2009).
# Calls of active or inactive are those of the source. How the calls were made is not given here.
# Tested on: Human immunodeficiency virus 1
# Assay: Antiviral activity against HIV1 infected in human MT4 cells assessed as inhibition of virus-induced cytopathicity after 4 days by MTT assay
# Type: functional, organism-based
# Details: not given
row,Structure (SMILES),inhibition
1,CN(C)CCCN(/N=N/c1cc(F)ccc1F)c1cccc(C(F)(F)F)c1,inactive
2,Fc1ccc(F)c(/N=N/Nc2cccc(C(F)(F)F)c2)c1,inactive
3,CN(C)CCCN(/N=N/c1ccccc1)c1ccccc1,inactive

# Tested on: Human alphaherpesvirus 1
# Assay: Antiviral activity against HSV1 infected in Vero-76 cells after 3 days by plaque reduction assay
# Type: functional, organism-based
# Details: Human alphaherpesvirus 1, Vero 76, 72 h
row,Structure (SMILES),EC50 [µM]
1,NC(=O)c1ncn([C@@H]2O[C@H](CO)[C@@H](O)[C@H]2O)n1 [RIBAVIRIN],> 100
2,C[C@@]1(O)[C@H](O)[C@@H](CO)O[C@H]1n1cnc2c(=O)[nH]c(N)nc21 [2'-B-METHYL-GUANOSINE],> 100
3,CN(C)CCCN(/N=N/c1cc(F)ccc1F)c1cccc(C(F)(F)F)c1,> 30
4,Fc1ccc(F)c(/N=N/Nc2cccc(C(F)(F)F)c2)c1,> 80
5,CN(C)CCCN(/N=N/c1ccccc1)c1ccccc1,12

# Tested on: Coxsackievirus B2
# Assay: Antiviral activity against Coxsackie virus type B2 virus infected in african green monkey Vero-76 cells after 3 days by plaque reduction assay
# Type: functional, organism-based
# Details: Enterovirus B, Vero 76, 72 h
# How it was run: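 Vero 76 cells seeded at 2 × 10^5 cells/well, grown overnight to confluence at 37 °C in 5% CO2, then infected at 50–100 PFU/well. Unadsorbed virus removed. Overlay of DMEM with 1% inactivated FCS and 0.75% methylcellulose, with or without serial compound dilutions. After 3 days at 37 °C, fixed and stained with crystal violet in PBS/50% ethanol; plaques counted. EC50 is the concentration reducing plaque number by 50%.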
row,Structure (SMILES),EC50 [µM]
1,NC(=O)c1ncn([C@@H]2O[C@H](CO)[C@@H](O)[C@H]2O)n1 [RIBAVIRIN],> 100
2,Nc1nc2c(ncn2COCCO)c(=O)[nH]1 [ACYCLOVIR],> 100
3,CN(C)CCCN(/N=N/c1cc(F)ccc1F)c1cccc(C(F)(F)F)c1,> 30
4,Fc1ccc(F)c(/N=N/Nc2cccc(C(F)(F)F)c2)c1,> 80
5,CN(C)CCCN(/N=N/c1ccccc1)c1ccccc1,6

# Tested on: Yellow fever virus
# Assay: Antiviral activity against Yellow fever virus infected in BHK-21 cells assessed as inhibition of virus-induced cytopathicity after 3 to 4 days by MTT assay
# Type: functional, organism-based
# Details: not given
row,Structure (SMILES),EC50 [µM]
1,NC(=O)c1ncn([C@@H]2O[C@H](CO)[C@@H](O)[C@H]2O)n1 [RIBAVIRIN],> 100
2,C[C@@]1(O)[C@H](O)[C@@H](CO)O[C@H]1n1cnc2c(=O)[nH]c(N)nc21 [2'-B-METHYL-GUANOSINE],1.8
3,Nc1nc2c(ncn2COCCO)c(=O)[nH]1 [ACYCLOVIR],> 100
4,CN(C)CCCN(/N=N/c1cc(F)ccc1F)c1cccc(C(F)(F)F)c1,> 54
5,Fc1ccc(F)c(/N=N/Nc2cccc(C(F)(F)F)c2)c1,80
6,CN(C)CCCN(/N=N/c1ccccc1)c1ccccc1,> 50

# Tested on: not listed separately
# Assay: (§1) Cytotoxicity against african green monkey Vero 76 cells by crystal violet staining
# Type: cell-based
# Details: chlorocebus sabaeus, Vero 76 cells
# How it was run: (§2)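 Mock-infected Vero 76 seeded at 4 × 10^5 cells/mL, run in parallel with plaque assays, with or without serial compound dilutions. Cell number of monolayers determined by crystal violet staining. CC50 = concentration reducing viable cell number 50%.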
row,Structure (SMILES),CC50 [µM]
1,NC(=O)c1ncn([C@@H]2O[C@H](CO)[C@@H](O)[C@H]2O)n1 [RIBAVIRIN],> 100
2,C[C@@]1(O)[C@H](O)[C@@H](CO)O[C@H]1n1cnc2c(=O)[nH]c(N)nc21 [2'-B-METHYL-GUANOSINE],> 100
3,Nc1nc2c(ncn2COCCO)c(=O)[nH]1 [ACYCLOVIR],> 100

# Tested on: Vero
# Assay: as §1
# Type: cell-based
# Details: chlorocebus sabaeus, vero
# How it was run: as §2
row,Structure (SMILES),CC50 [µM]
1,CN(C)CCCN(/N=N/c1cc(F)ccc1F)c1cccc(C(F)(F)F)c1,30
2,Fc1ccc(F)c(/N=N/Nc2cccc(C(F)(F)F)c2)c1,80
3,CN(C)CCCN(/N=N/c1ccccc1)c1ccccc1,35

# Tested on: Poliovirus 1
# Assay: Antiviral activity against Human poliovirus 1 strain Sabin after 2 days by plaque reduction assay
# Type: functional
# Details: Enterovirus C, 48 h
row,Structure (SMILES),EC50 [µM]
1,NC(=O)c1ncn([C@@H]2O[C@H](CO)[C@@H](O)[C@H]2O)n1 [RIBAVIRIN],> 100
2,C[C@@]1(O)[C@H](O)[C@@H](CO)O[C@H]1n1cnc2c(=O)[nH]c(N)nc21 [2'-B-METHYL-GUANOSINE],> 100
3,Nc1nc2c(ncn2COCCO)c(=O)[nH]1 [ACYCLOVIR],> 100
4,CN(C)CCCN(/N=N/c1cc(F)ccc1F)c1cccc(C(F)(F)F)c1,> 30
5,Fc1ccc(F)c(/N=N/Nc2cccc(C(F)(F)F)c2)c1,> 80
6,CN(C)CCCN(/N=N/c1ccccc1)c1ccccc1,> 35

# Tested on: Vaccinia virus
# Assay: Antiviral activity against Vaccinia virus after 3 days by plaque reduction assay
# Type: functional, organism-based
# Details: Orthopoxvirus vaccinia
row,Structure (SMILES),Activity
1,CN(C)CCCN(/N=N/c1cc(F)ccc1F)c1cccc(C(F)(F)F)c1,inactive
2,Fc1ccc(F)c(/N=N/Nc2cccc(C(F)(F)F)c2)c1,inactive
3,CN(C)CCCN(/N=N/c1ccccc1)c1ccccc1,inactive

# Tested on: not listed separately
# Assay: Cytotoxicity against hamster BHK21 cells assessed as reduction in cell viability after 48 to 96 hrs by MTT assay
# Type: cell-based, Mesocricetus auratus, BHK-21
# Details: BHK21 cells
# How it was run: (§3)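 Mock-infected cells in maintenance medium, MDBK at 6 × 10^5 and BHK at 1 × 10^6 cells/mL initial density, with or without serial compound dilutions. Run in parallel with antiviral assays. Viability by MTT after 48–96 h at 37 °C, 5% CO2. CC50 = concentration reducing viability 50%.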
row,Structure (SMILES),CC50 [µM]
1,NC(=O)c1ncn([C@@H]2O[C@H](CO)[C@@H](O)[C@H]2O)n1 [RIBAVIRIN],> 100
2,Nc1nc2c(ncn2COCCO)c(=O)[nH]1 [ACYCLOVIR],> 100

# Same assay, conditions: bhk-21
row,Structure (SMILES),CC50 [µM]
1,C[C@@]1(O)[C@H](O)[C@@H](CO)O[C@H]1n1cnc2c(=O)[nH]c(N)nc21 [2'-B-METHYL-GUANOSINE],90
2,CN(C)CCCN(/N=N/c1cc(F)ccc1F)c1cccc(C(F)(F)F)c1,54
3,Fc1ccc(F)c(/N=N/Nc2cccc(C(F)(F)F)c2)c1,> 100
4,CN(C)CCCN(/N=N/c1ccccc1)c1ccccc1,50

# Tested on: Vesicular stomatitis virus
# Assay: Antiviral activity against Vesicular stomatitis virus after 2 days by plaque reduction assay
# Type: functional, organism-based
# Details: not given
row,Structure (SMILES),Activity
1,CN(C)CCCN(/N=N/c1cc(F)ccc1F)c1cccc(C(F)(F)F)c1,inactive
2,Fc1ccc(F)c(/N=N/Nc2cccc(C(F)(F)F)c2)c1,inactive
3,CN(C)CCCN(/N=N/c1ccccc1)c1ccccc1,inactive

# Tested on: not listed separately
# Assay: Cytotoxicity against MDBK cells after 48 to 96 hrs by MTT assay
# Type: cell-based, Bos taurus
# Details: cattle, MDBK cells
# How it was run: as §3
row,Structure (SMILES),CC50 [µM]
1,NC(=O)c1ncn([C@@H]2O[C@H](CO)[C@@H](O)[C@H]2O)n1 [RIBAVIRIN],> 100
2,C[C@@]1(O)[C@H](O)[C@@H](CO)O[C@H]1n1cnc2c(=O)[nH]c(N)nc21 [2'-B-METHYL-GUANOSINE],> 100
3,Nc1nc2c(ncn2COCCO)c(=O)[nH]1 [ACYCLOVIR],> 100

# Same assay, conditions: cattle, mdbk
row,Structure (SMILES),CC50 [µM]
1,CN(C)CCCN(/N=N/c1cc(F)ccc1F)c1cccc(C(F)(F)F)c1,> 100
2,Fc1ccc(F)c(/N=N/Nc2cccc(C(F)(F)F)c2)c1,> 100
3,CN(C)CCCN(/N=N/c1ccccc1)c1ccccc1,95

# Tested on: Respiratory syncytial virus
# Assay: Antiviral activity against Respiratory syncytial virus A2 infected in Vero-76 cells after 5 days by plaque reduction assay
# Type: functional, organism-based
# Details: human respiratory syncytial virus, A2, Vero 76, 120 h
row,Structure (SMILES),EC50 [µM]
1,NC(=O)c1ncn([C@@H]2O[C@H](CO)[C@@H](O)[C@H]2O)n1 [RIBAVIRIN],7
2,C[C@@]1(O)[C@H](O)[C@@H](CO)O[C@H]1n1cnc2c(=O)[nH]c(N)nc21 [2'-B-METHYL-GUANOSINE],> 100
3,Nc1nc2c(ncn2COCCO)c(=O)[nH]1 [ACYCLOVIR],> 100
4,CN(C)CCCN(/N=N/c1cc(F)ccc1F)c1cccc(C(F)(F)F)c1,> 30
5,Fc1ccc(F)c(/N=N/Nc2cccc(C(F)(F)F)c2)c1,10
6,CN(C)CCCN(/N=N/c1ccccc1)c1ccccc1,> 35

# Tested on: Mammalian orthoreovirus 1
# Assay: Antiviral activity against Reovirus-1 infected in BHK-21 cells assessed as inhibition of virus-induced cytopathicity after 3 to 4 days by MTT assay
# Type: functional, organism-based
# Details: Mammalian orthoreovirus 1, BHK-21
# How it was run: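 BHK-21 cells seeded at 5 × 10^4 cells/well, grown overnight to confluent monolayers at 37 °C in 5% CO2, then infected at m.o.i. 0.01 in serum-free medium. One hour later, MEM Earle's with 1% final inactivated FCS added, with or without serial compound dilutions. Viability read by MTT after 3–4 days at 37 °C. EC50 is the concentration giving 50% protection from cytopathogenicity.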
row,Structure (SMILES),EC50 [µM]
1,NC(=O)c1ncn([C@@H]2O[C@H](CO)[C@@H](O)[C@H]2O)n1 [RIBAVIRIN],> 100
2,C[C@@]1(O)[C@H](O)[C@@H](CO)O[C@H]1n1cnc2c(=O)[nH]c(N)nc21 [2'-B-METHYL-GUANOSINE],2.4
3,Nc1nc2c(ncn2COCCO)c(=O)[nH]1 [ACYCLOVIR],> 100
4,CN(C)CCCN(/N=N/c1cc(F)ccc1F)c1cccc(C(F)(F)F)c1,> 54
5,Fc1ccc(F)c(/N=N/Nc2cccc(C(F)(F)F)c2)c1,> 100
6,CN(C)CCCN(/N=N/c1ccccc1)c1ccccc1,> 50

# Tested on: MT4
# Assay: (§4) Cytotoxicity against human MT4 cells after 96 hrs by MTT assay
# Type: cell-based
# Details: mt4, 96 h
# How it was run: (§5)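 Exponentially growing mock-infected MT-4 seeded at 1 × 10^5 cells/mL in RPMI-1640 with 10% FCS, penicillin and streptomycin. Incubated with or without serial compound dilutions at 37 °C, 5% CO2. Viability by MTT after 96 h. CC50 = concentration reducing viability 50%.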
row,Structure (SMILES),CC50 [µM]
1,NC(=O)c1ncn([C@@H]2O[C@H](CO)[C@@H](O)[C@H]2O)n1 [RIBAVIRIN],31
2,CN(C)CCCN(/N=N/c1cc(F)ccc1F)c1cccc(C(F)(F)F)c1,16
3,Fc1ccc(F)c(/N=N/Nc2cccc(C(F)(F)F)c2)c1,> 100
4,CN(C)CCCN(/N=N/c1ccccc1)c1ccccc1,33

# Tested on: not listed separately
# Assay: as §4
# Type: cell-based
# Details: MT4 cells
# How it was run: as §5
row,Structure (SMILES),CC50 at 96 h [µM]
1,C[C@@]1(O)[C@H](O)[C@@H](CO)O[C@H]1n1cnc2c(=O)[nH]c(N)nc21 [2'-B-METHYL-GUANOSINE],> 100
2,Nc1nc2c(ncn2COCCO)c(=O)[nH]1 [ACYCLOVIR],> 100

# Tested on: Bovine viral diarrhea virus 1
# Assay: Antiviral activity against Bovine viral diarrhea virus infected in MDBK cells assessed as inhibition of virus-induced cytopathicity after 3 to 4 days by MTT assay
# Type: functional, organism-based
# Details: Bovine viral diarrhea virus isolates and strains
row,Structure (SMILES),EC50 [µM]
1,NC(=O)c1ncn([C@@H]2O[C@H](CO)[C@@H](O)[C@H]2O)n1 [RIBAVIRIN],7
2,Nc1nc2c(ncn2COCCO)c(=O)[nH]1 [ACYCLOVIR],> 100
3,CN(C)CCCN(/N=N/c1cc(F)ccc1F)c1cccc(C(F)(F)F)c1,90
4,Fc1ccc(F)c(/N=N/Nc2cccc(C(F)(F)F)c2)c1,> 100
5,CN(C)CCCN(/N=N/c1ccccc1)c1ccccc1,≥ 95
